No end group written: not given here.
Legend:
Human Gemin4 protein = molecular target: T1, Human Gemin4 protein (Homo sapiens, UniProt P57678); assay: MicroScale thermophoresis; assay type: binding
T1 sequence (P57678 1-1058): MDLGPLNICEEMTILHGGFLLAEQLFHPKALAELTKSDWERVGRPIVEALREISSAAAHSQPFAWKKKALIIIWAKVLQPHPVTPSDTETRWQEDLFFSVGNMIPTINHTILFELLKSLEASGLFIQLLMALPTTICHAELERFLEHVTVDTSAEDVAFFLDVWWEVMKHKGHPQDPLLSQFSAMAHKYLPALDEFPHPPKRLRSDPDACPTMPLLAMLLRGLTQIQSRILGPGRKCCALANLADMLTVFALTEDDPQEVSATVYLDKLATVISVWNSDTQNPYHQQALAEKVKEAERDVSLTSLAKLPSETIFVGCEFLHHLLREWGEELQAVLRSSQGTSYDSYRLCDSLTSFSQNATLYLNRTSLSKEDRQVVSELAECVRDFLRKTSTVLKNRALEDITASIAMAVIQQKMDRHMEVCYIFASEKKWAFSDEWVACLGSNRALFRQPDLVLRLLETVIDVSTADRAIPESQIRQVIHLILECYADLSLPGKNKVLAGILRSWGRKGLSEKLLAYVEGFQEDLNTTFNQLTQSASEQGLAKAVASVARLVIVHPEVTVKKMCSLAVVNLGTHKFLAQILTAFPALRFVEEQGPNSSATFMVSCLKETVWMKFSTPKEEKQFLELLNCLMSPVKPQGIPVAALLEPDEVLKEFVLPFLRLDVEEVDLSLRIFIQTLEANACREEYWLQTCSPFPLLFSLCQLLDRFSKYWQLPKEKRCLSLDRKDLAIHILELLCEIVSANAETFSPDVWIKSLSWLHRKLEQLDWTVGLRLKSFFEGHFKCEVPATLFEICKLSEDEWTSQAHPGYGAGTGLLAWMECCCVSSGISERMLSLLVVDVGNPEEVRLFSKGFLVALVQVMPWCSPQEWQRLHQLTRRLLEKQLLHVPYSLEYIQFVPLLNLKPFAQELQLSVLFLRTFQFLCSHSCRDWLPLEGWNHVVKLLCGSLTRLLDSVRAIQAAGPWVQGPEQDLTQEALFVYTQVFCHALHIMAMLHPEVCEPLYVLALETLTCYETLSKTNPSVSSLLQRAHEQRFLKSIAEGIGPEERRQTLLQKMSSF
Method in brief: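 Human Gemin4 expressed in HEK293 cells and labelled with Cy5 through cysteine sulfhydryl groups. Binding of the test peptide to the labelled protein was measured by microscale thermophoresis, and affinity was derived with the instrument's affinity analysis tool.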

Gemin4 [1] = assay: Co-IP, XLH-36/Gemin4; assay type: binding; settings: endogenous interaction, Fig. 5E
Gemin4 [2] = assay: yeast two-hybrid assay; assay type: binding; settings: DDO medium SD/Trp-/Leu-, TDO medium SD/Trp-/Leu-/HIS-
Gemin4 [3] = assay: Immunofluorescence co-staining XLH-36/Gemin4; assay type: cell-based; settings: MDA-MB-231 cells, confocal immunofluorescence
Method in brief: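 Cells fixed 15 min at RT in β-galactosidase staining fixative, permeabilised with Triton X-100 for 15 min, blocked in 5% BSA for 30 min at RT. Primary antibody overnight at 4 °C, then secondary antibodies 2 h at RT in the dark. DAPI counterstain 10 min in the dark; imaged by fluorescence microscopy. PBS washes between steps.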

MRQGPSTEVPGRAPRPRGPAASRADPSLRPEGGQDP [XLH-36]
Kd (Human Gemin4 protein): 4.76 µM | interaction with Gemin4 (Gemin4 [1]): only Gemin4 was confirmed to interact with XLH-36 | direct interaction with Gemin4 (Gemin4 [2]): supported the direct interaction between XLH-36 and Gemin4 | IF interaction with Gemin4 (Gemin4 [3]): XLH-36 indeed interacted with Gemin4

— publication PMC12738293 (Oncogene, 2025)
